Activity calls are given as the source filed them. The calls are words filed in the database; no cut-off is given here.
Legend:
ACHN = test: Cytotoxicity against human ACHN cells assessed as cellular growth at 10 uM; format: functional
Summary of the method: (§1)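 Single-dose screen run by the NCI across its 60-human-tumour-cell-line panel; growth recorded for each cell line.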

NCI-H23 = test: Cytotoxicity against human NCI-H23 cells assessed as cellular growth at 10 uM; format: functional; summary of the method: as §1
[1] = target: Telomerase reverse transcriptase (Homo sapiens) (UniProt O14746); test: Residual activity of human TERT in H1299 cells at 10 uM after 24 hrs by SEAP reporter gene assay
Telomerase reverse transcriptase (Homo sapiens), sequence (O14746 whole entry): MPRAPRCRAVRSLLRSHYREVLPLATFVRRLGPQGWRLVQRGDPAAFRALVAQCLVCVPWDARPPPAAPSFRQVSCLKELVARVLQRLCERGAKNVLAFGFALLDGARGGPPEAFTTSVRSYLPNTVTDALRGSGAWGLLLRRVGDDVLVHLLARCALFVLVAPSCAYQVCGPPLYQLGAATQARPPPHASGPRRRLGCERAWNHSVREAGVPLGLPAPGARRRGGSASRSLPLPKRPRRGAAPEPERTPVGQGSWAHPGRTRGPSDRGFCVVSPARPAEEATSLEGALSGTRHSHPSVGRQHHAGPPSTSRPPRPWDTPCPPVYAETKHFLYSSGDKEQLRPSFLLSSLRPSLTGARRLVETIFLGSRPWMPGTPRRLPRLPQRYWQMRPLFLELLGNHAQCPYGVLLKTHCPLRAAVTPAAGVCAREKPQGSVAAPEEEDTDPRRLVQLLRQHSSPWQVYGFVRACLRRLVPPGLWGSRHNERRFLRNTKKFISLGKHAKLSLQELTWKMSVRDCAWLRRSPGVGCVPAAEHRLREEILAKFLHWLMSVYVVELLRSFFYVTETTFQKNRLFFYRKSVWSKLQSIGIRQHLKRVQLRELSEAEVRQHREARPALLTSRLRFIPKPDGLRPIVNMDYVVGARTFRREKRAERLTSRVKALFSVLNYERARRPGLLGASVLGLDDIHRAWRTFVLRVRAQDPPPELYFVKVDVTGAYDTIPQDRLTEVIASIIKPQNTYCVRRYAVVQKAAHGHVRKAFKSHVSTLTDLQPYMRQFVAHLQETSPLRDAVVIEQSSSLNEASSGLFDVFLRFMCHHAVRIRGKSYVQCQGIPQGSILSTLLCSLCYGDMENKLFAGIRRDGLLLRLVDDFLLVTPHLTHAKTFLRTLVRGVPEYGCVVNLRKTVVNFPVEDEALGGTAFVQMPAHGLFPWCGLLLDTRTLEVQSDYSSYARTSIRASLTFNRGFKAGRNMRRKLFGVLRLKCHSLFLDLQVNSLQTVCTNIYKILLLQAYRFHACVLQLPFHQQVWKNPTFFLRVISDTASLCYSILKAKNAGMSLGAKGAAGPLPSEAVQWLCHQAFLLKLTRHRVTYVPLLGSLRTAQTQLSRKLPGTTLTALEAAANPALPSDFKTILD

NCI-H460 = test: Cytotoxicity against human NCI-H460 cells assessed as cellular growth at 10 uM; format: functional; summary of the method: as §1
OVCAR-4 = test: Cytotoxicity against human OVCAR4 cells assessed as cellular growth at 10 uM; format: functional; summary of the method: as §1
LOX IMVI = test: Cytotoxicity against human LOXIMVI cells assessed as cellular growth at 10 uM; format: functional; summary of the method: as §1
CCRF-CEM = test: Cytotoxicity against human CCRF-CEM cells assessed as cellular growth at 10 uM; format: functional; summary of the method: as §1
EKVX = test: Cytotoxicity against human EKVX cells assessed as cellular growth at 10 uM; format: functional; summary of the method: as §1
786-0 = test: Cytotoxicity against human 786-0 cells assessed as cellular growth at 10 uM; format: functional; summary of the method: as §1
UACC-62 = test: Cytotoxicity against human UACC62 cells assessed as cellular growth at 10 uM; format: functional
SW-620 = test: Cytotoxicity against human SW620 cells assessed as cellular growth at 10 uM; format: functional
SF-268 = test: Cytotoxicity against human SF268 cells assessed as cellular growth at 10 uM; format: functional; summary of the method: as §1
SNB-19 = test: Cytotoxicity against human SNB19 cells assessed as cellular growth at 10 uM; format: functional
[2] = Cytotoxicity against human Hs 578T cells assessed as cellular growth at 10 uM; format: functional; summary of the method: as §1
U-251 = test: Cytotoxicity against human U251 cells assessed as cellular growth at 10 uM; format: functional
HCT-116 = test: Cytotoxicity against human HCT116 cells assessed as cellular growth at 10 uM; format: functional; summary of the method: as §1
[3] = target: Telomerase reverse transcriptase (Homo sapiens) (UniProt O14746); test: Inhibition of telomerase activity in human H1299 cell free extract at 10 uM by modified TRAP assay
Summary of the method: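 TRAP assay using total cell lysate from H1299 lung cancer cells as the telomerase source, with protein measured against BSA standards. Compounds tested at 10 µM. Controls were lysate without inhibitor (positive) and RNase A-treated extract without inhibitor (negative).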

[4] = Growth of human H1299 cells at 10 uM after 48 hrs by MTT assay; conditions: NCI-H1299, 48 h
MDA-MB-468 = test: Cytotoxicity against human MDA-MB-468 cells assessed as cellular growth at 10 uM; format: functional; summary of the method: as §1
SNB-75 = test: Cytotoxicity against human SNB75 cells assessed as cellular growth at 10 uM; format: functional
SK-MEL-2 = test: Cytotoxicity against human SK-MEL-2 cells assessed as cellular growth at 10 uM; format: functional; summary of the method: as §1
MDA-MB-435 = test: Cytotoxicity against human MDA-MB-435 cells assessed as cellular growth at 10 uM; format: functional; summary of the method: as §1
BT-549 = test: Cytotoxicity against human BT549 cells assessed as cellular growth at 10 uM; format: functional; summary of the method: as §1
NCI/ADR-RES = test: Cytotoxicity against human NCI/ADR-RES cells assessed as cellular growth at 10 uM; format: functional; summary of the method: as §1
SF-539 = test: Cytotoxicity against human SF539 cells assessed as cellular growth at 10 uM; format: functional; summary of the method: as §1
M14 = test: Cytotoxicity against human M14 cells assessed as cellular growth at 10 uM; format: functional; summary of the method: as §1
OVCAR-5 = test: Cytotoxicity against human OVCAR5 cells assessed as cellular growth at 10 uM; format: functional; summary of the method: as §1
IGROV-1 = test: Cytotoxicity against human IGROV1 cells assessed as cellular growth at 10 uM; format: functional; summary of the method: as §1
MDA-MB-231 = test: Cytotoxicity against human MDA-MB-231 cells assessed as cellular growth at 10 uM; format: functional; summary of the method: as §1
HOP-92 = test: Cytotoxicity against human HOP92 cells assessed as cellular growth at 10 uM; format: functional; summary of the method: as §1
SR = test: Cytotoxicity against human SR cells assessed as cellular growth at 10 uM; format: functional
HCC 2998 = test: Cytotoxicity against human HCC2998 cells assessed as cellular growth at 10 uM; format: functional; summary of the method: as §1
HT-29 = test: Cytotoxicity against human HT-29 cells assessed as cellular growth at 10 uM; format: functional; summary of the method: as §1
TK-10 = test: Cytotoxicity against human TK10 cells assessed as cellular growth at 10 uM; format: functional
HOP-62 = test: Cytotoxicity against human HOP62 cells assessed as cellular growth at 10 uM; format: functional; summary of the method: as §1
HL-60(TB) = test: Cytotoxicity against human HL-60(TB) cells assessed as cellular growth at 10 uM; format: functional; summary of the method: as §1
SK-MEL-28 = test: Cytotoxicity against human SK-MEL-28 cells assessed as cellular growth at 10 uM; format: functional; summary of the method: as §1
UO-31 = test: Cytotoxicity against human UO31 cells assessed as cellular growth at 10 uM; format: functional
MCF7 = test: Cytotoxicity against human MCF7 cells assessed as cellular growth at 10 uM; format: functional; summary of the method: as §1
Malme-3M = test: Cytotoxicity against human MALME-3M cells assessed as cellular growth at 10 uM; format: functional; summary of the method: as §1
DU-145 = test: Cytotoxicity against human DU145 cells assessed as cellular growth at 10 uM; format: functional; summary of the method: as §1
MOLT-4 = test: Cytotoxicity against human MOLT4 cells assessed as cellular growth at 10 uM; format: functional; summary of the method: as §1
PC-3 = test: Cytotoxicity against human PC3 cells after 48 hrs by SRB assay; format: functional, cell-based; conditions: PC-3, 48 h
Summary of the method: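 PC-3 cells grown in RPMI1640 with 10% FBS at 37 °C, 5% CO₂. Seeded in medium with 5% FBS; after 24 h, one plate fixed with 10% TCA as T₀. Compound or 0.1% DMSO vehicle added for 48 h, then TCA fixation and 0.4% SRB in 1% acetic acid. Dye solubilized in 10 mM Trizma base, absorbance read at 515 nm. IC50 is the concentration giving 50% reduction of the protein gain in controls.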

SF-295 = test: Cytotoxicity against human SF295 cells assessed as cellular growth at 10 uM; format: functional; summary of the method: as §1
SN12C = test: Cytotoxicity against human SN12C cells assessed as cellular growth at 10 uM; format: functional
[5] = Growth of human H1299 cells at 1 uM after 48 hrs by MTT assay; conditions: NCI-H1299, 48 h
HCT-15 = test: Cytotoxicity against human HCT15 cells assessed as cellular growth at 10 uM; format: functional; summary of the method: as §1
NCI-H226 = test: Cytotoxicity against human NCI-H226 cells assessed as cellular growth at 10 uM; format: functional; summary of the method: as §1
[6] = target: Telomerase reverse transcriptase (Homo sapiens) (UniProt O14746); test: Residual activity of human TERT in H1299 cells at 100 uM after 24 hrs by SEAP reporter gene assay
KM12 = test: Cytotoxicity against human KM12 cells assessed as cellular growth at 10 uM; format: functional; summary of the method: as §1
NCI-H322M = test: Cytotoxicity against human NCI-H322M cells assessed as cellular growth at 10 uM; format: functional; summary of the method: as §1
[7] = target: Telomerase reverse transcriptase (Homo sapiens) (UniProt O14746); test: Residual activity of human TERT in H1299 cells at 1 uM after 24 hrs by SEAP reporter gene assay
A498 = test: Cytotoxicity against human A498 cells assessed as cellular growth at 10 uM; format: functional; summary of the method: as §1
NCI-H522 = test: Cytotoxicity against human NCI-H522 cells assessed as cellular growth at 10 uM; format: functional; summary of the method: as §1
OVCAR-3 = test: Cytotoxicity against human OVCAR3 cells assessed as cellular growth at 10 uM; format: functional; summary of the method: as §1
[8] = Growth of human H1299 cells at 100 uM 48 hrs by MTT assay; conditions: NCI-H1299, 48 h
SK-MEL-5 = test: Cytotoxicity against human SK-MEL-5 cells assessed as cellular growth at 10 uM; format: functional

`O=C(CCl)Nc1ccc2c(c1NC(=O)Cc1ccccc1)C(=O)c1ccccc1C2=O` gave an Activity (ACHN) of 79.64%, an Activity (NCI-H23) of 64.75% and a residual activity [1] of 9%. For the same compound, the Activity (NCI-H460) was 104.5%, the Activity (OVCAR-4) was 80.4% and the Activity (LOX IMVI) was 36.29%. The Activity (CCRF-CEM) was 33.97%, the Activity (EKVX) was 102.08% and the Activity (786-0) was 97.26%. The Activity (UACC-62) was 59.67%, the Activity (SW-620) was 83.41% and the Activity (SF-268) was 80.14%. It also gave an Activity (SNB-19) of 124.27%, an Activity [2] of 66.65% and an Activity (U-251) of 66.17%. For the same compound, the Activity (HCT-116) was 67.55%, the inhibition [3] was “inactive” and the growth, % of control at 10 µM [4] was 5%. The Activity (MDA-MB-468) was 51.02%, the Activity (SNB-75) was 109.14% and the Activity (SK-MEL-2) was -6.49%. The Activity (MDA-MB-435) was 80.4%, the Activity (BT-549) was 79.78% and the Activity (NCI/ADR-RES) was 86.87%. For the same compound, the Activity (SF-539) was 107.09%, the Activity (M14) was 87.1% and the Activity (OVCAR-5) was 119.04%. It also gave an Activity (IGROV-1) of 41.03%, an Activity (MDA-MB-231) of 82.04% and an Activity (HOP-92) of 73.63%. For the same compound, the Activity (SR) was -31.25%, the Activity (HCC 2998) was 94.74% and the Activity (HT-29) was 88.84%. The Activity (TK-10) was 120.81%, the Activity (HOP-62) was 115.67% and the Activity (HL-60(TB)) was 41.36%. It also gave an Activity (SK-MEL-28) of 88.68%, an Activity (UO-31) of 58.19% and an Activity (MCF7) of 51%. For the same compound, the Activity (Malme-3M) was 47.07%, the Activity (DU-145) was 85.83% and the Activity (MOLT-4) was 11.4%. The IC50 (PC-3) was > 20 µM, the Activity (SF-295) was 98.48% and the Activity (SN12C) was 79.93%. It also gave a growth, % of control at 1 µM [5] of 81%, an Activity (HCT-15) of 68.55% and an Activity (NCI-H226) of 80.49%. For the same compound, the residual activity [6] was 7%, the Activity (KM12) was 80.59% and the Activity (NCI-H322M) was 104.38%. It also gave a residual activity [7] of 84%, an Activity (A498) of 91.79% and an Activity (NCI-H522) of 43.37%. The Activity (OVCAR-3) was 86.38%, the growth, % of control at 100 µM [8] was 3% and the Activity (SK-MEL-5) was 51.32%.

— ChEMBL document CHEMBL1926565, “Synthesis, antiproliferative activities and telomerase inhibition evaluation of novel asymmetrical 1,2-disubstituted amidoanthraquinone derivatives” (Eur J Med Chem, 2012)
